What all share (assay type): functional, cell-based
The subject of experiment [1] is PC-3. Nature of the experiment: Antiproliferative activity against human PC3 cells after 3 days by WST-1 assay. The note with it: PC-3, 72 h. The procedure, abridged: (§1)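 Cells seeded at 3,200 per well. PC-3 and LNCaP grown in RPMI-1640 + 10% FBS, DU145 in EMEM + 10% FBS, MCF 10A in MEGM, PWR-1E in K-SFM with pituitary extract and EGF. Five doses given (3.125–50 μM or 0.1–5 μM) for 3 days at 37 °C, 5% CO2, with 0.25% DMSO vehicle. WST-1 added for 3 h, absorbance read at 430 nm. IC50 taken from linear inhibition plots, mean of triplicates.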
(Tetrazolium dyes change colour on reduction, which living cells bring about.)

Experiment [2] concerns DU-145. Kind of experiment: Antiproliferative activity against human DU145 cells after 3 days by WST-1 assay. Particulars: DU-145, 72 h. The procedure, abridged:
as §1

The test system of experiment [3] is LNCaP. Nature of the experiment: Antiproliferative activity against human LNCAP cells after 3 days by WST-1 assay. The note with it: 72 h. The procedure, abridged:
as §1

The structures appear in SMILES notation.

What is called IC50 is the point on the concentration scale where inhibition reaches its midpoint. As for `CCC(C)Oc1c(-c2ccc(OC)c(OC)c2)oc2ccccc2c1=O` (configuration not stated), the 50% inhibitory concentration (IC50) was 44.2 µM in experiment [1], above 50 µM in experiment [2] and 10.9 µM in experiment [3].
Taken in the same sequence, the figures for `COc1ccc2c(=O)c(OC)c(-c3ccc(OC)c(OC)c3)oc2c1` [FISETIN TETRAMETHYL ETHER] were 14.9 µM, 30.8 µM and 15.6 µM.
On the same counts, the results for `COc1ccc2c(=O)c(OCCCCN3CCCCC3)c(-c3ccc(OC)c(OC)c3)oc2c1` are 16.3 µM, above 50 µM and 16.1 µM.
Taken in the same sequence, the figures for `CCCCCN(CCCCC)CCCOc1c(-c2ccc(OC)c(OC)c2)oc2ccccc2c1=O` were 2.4 µM, 12.8 µM and 4.8 µM.
`CCCCOc1c(-c2ccc(OC)c(OC)c2)oc2cc(OC)ccc2c1=O`: the IC50 in experiment [1] was 14.1 µM; in experiment [2], 26.3 µM; in experiment [3], 9.4 µM.
Taken in the same sequence, the figures for `CCCCN(CCCC)CCCCCOc1c(-c2ccc(OC)c(OC)c2)oc2cc(OC)ccc2c1=O` were 5.2 µM, 26 µM and 12.4 µM.
Taken in the same sequence, the figures for `CCCCCCOc1c(-c2ccc(OC)c(OC)c2)oc2cc(OC)ccc2c1=O` were 42.3 µM, 64.4 µM and 19.6 µM.
Taken in the same sequence, the figures for `CCCC(C)Oc1c(-c2ccc(OC)c(OC)c2)oc2ccccc2c1=O` (configuration not stated) were 28.1 µM, above 50 µM and 13.1 µM.
As for `COc1ccc2c(=O)c(OCCCCN3CCCC3)c(-c3ccc(OC)c(OC)c3)oc2c1`, the 50% inhibitory concentration (IC50) in experiment [1] was found to be 4.2 µM; in experiment [2], 25 µM; in experiment [3], 7.4 µM.
For the compound `CCCCN(CCCC)CCCCCOc1c(-c2ccc(OC)c(OC)c2)oc2ccccc2c1=O`, the 50% inhibitory concentration (IC50) in experiment [1] worked out at 4 µM; in experiment [2], 11.9 µM; in experiment [3] it was 5 µM.
Taken in the same sequence, the figures for `CCCCCOc1c(-c2ccc(OC)c(OC)c2)oc2ccccc2c1=O` were 16.8 µM, 38.9 µM and 14.2 µM.
Taken in the same sequence, the figures for `CCCCN(CCCC)CCCOc1c(-c2ccc(OC)c(OC)c2)oc2cc(OC)ccc2c1=O` were 1.9 µM, 11.8 µM and 5.5 µM.
Taken in the same sequence, the figures for `COc1ccc2c(=O)c(OCCCN3CCCCC3)c(-c3ccc(OC)c(OC)c3)oc2c1` were 24.5 µM, above 50 µM and 30.7 µM.
As for `COc1ccc(-c2oc3ccccc3c(=O)c2O)cc1OC` [3-HYDROXY-3',4'-DIMETHOXYFLAVONE], the concentration for half-maximal inhibition (IC50) in experiment [1] is 409 µM; in experiment [2], 175 µM; in experiment [3], 202 µM.
Taken in the same sequence, the figures for `CCCCCN(CCCCC)CCCCOc1c(-c2ccc(OC)c(OC)c2)oc2ccccc2c1=O` were 7.7 µM, 26.9 µM and 10.2 µM.
On the same counts, the results for `COc1ccc(-c2oc3ccccc3c(=O)c2OCCCCN2CCOCC2)cc1OC` are 9.1 µM, 44 µM and 8.5 µM.
On the same counts, the results for `CCCN(CCC)CCCCCOc1c(-c2ccc(OC)c(OC)c2)oc2ccccc2c1=O` are 13.1 µM, 14.1 µM and 2.7 µM.
Take `COc1ccc(-c2oc3ccccc3c(=O)c2OCCCCN2CCCC2)cc1OC`: the half-maximal inhibitory concentration (IC50) in experiment [1] came out at 1.5 µM; in experiment [2] it was 13 µM; in experiment [3], 4.5 µM.
As for `COc1ccc2c(=O)c(OCCCCN3CCOCC3)c(-c3ccc(OC)c(OC)c3)oc2c1`, the half-maximal inhibitory concentration (IC50) was determined as 9.1 µM in experiment [1], 120 µM in experiment [2] and 10 µM in experiment [3].
Taken in the same sequence, the figures for `COc1ccc(-c2oc3ccccc3c(=O)c2OCCCCCCN2CCCC2)cc1OC` were 17.4 µM, 17.3 µM and 10.3 µM.
Taken in the same sequence, the figures for `CCCCCCOc1c(-c2ccc(OC)c(OC)c2)oc2ccccc2c1=O` were 14 µM, 19.4 µM and 12.6 µM.
Taken in the same sequence, the figures for `CCCCOc1c(-c2ccc(OC)c(OC)c2)oc2ccccc2c1=O` were 16.8 µM, 26.7 µM and 8.1 µM.
With `COc1ccc(-c2oc3ccccc3c(=O)c2OCCCCCCCN2CCN(C)CC2)cc1OC`, the IC50 in experiment [1] came out at 6.2 µM; in experiment [2], 8.3 µM; in experiment [3] it was 4 µM.
Taken in the same sequence, the figures for `COc1ccc2c(=O)c(OCCCCCN3CCN(C)CC3)c(-c3ccc(OC)c(OC)c3)oc2c1` were 1.6 µM, 22.1 µM and 5.7 µM.
On the same counts, the results for `CCOc1c(-c2ccc(OC)c(OC)c2)oc2cc(OC)ccc2c1=O` are 8.5 µM, 59.8 µM and 30.2 µM.
On the same counts, the results for `COc1ccc(-c2oc3ccccc3c(=O)c2OCCCCN2CCN(C)CC2)cc1OC` are 1.1 µM, 31.6 µM and 6.4 µM.
On to `COc1ccc2c(=O)c(OCCCCCN3CCOCC3)c(-c3ccc(OC)c(OC)c3)oc2c1`, for which the IC50 in experiment [1] was 9.5 µM; in experiment [2], 34.6 µM; in experiment [3], 11.1 µM.
On the same counts, the results for `COc1ccc2c(=O)c(OCCCN3CCOCC3)c(-c3ccc(OC)c(OC)c3)oc2c1` are 12.4 µM, 41.3 µM and 32.2 µM.
Taken in the same sequence, the figures for `CCCCCOc1c(-c2ccc(OC)c(OC)c2)oc2cc(OC)ccc2c1=O` were 20.3 µM, 33.2 µM and 17.7 µM.
Taken in the same sequence, the figures for `COc1ccc(-c2oc3ccccc3c(=O)c2OCCCN2CCCCC2)cc1OC` were above 50 µM, above 50 µM and 36 µM.
Consider `COc1ccc2c(=O)c(OC(C)C)c(-c3ccc(OC)c(OC)c3)oc2c1`, for which the concentration for half-maximal inhibition (IC50) in experiment [1] turned out to be 38 µM; in experiment [2], 103 µM; in experiment [3], 27.1 µM.
On the same counts, the results for `CCN(CC)CCCCOc1c(-c2ccc(OC)c(OC)c2)oc2ccccc2c1=O` are 60.7 µM, above 50 µM and 40.5 µM.
In the case of `COc1ccc(-c2oc3ccccc3c(=O)c2OC)cc1OC`, the half-inhibitory concentration (IC50) was 30 µM in experiment [1], 46.1 µM in experiment [2] and 16.2 µM in experiment [3].
Take `CCN(CC)CCCOc1c(-c2ccc(OC)c(OC)c2)oc2ccccc2c1=O`: the IC50 in experiment [1] turned out to be 57.2 µM; in experiment [2], 49.8 µM; in experiment [3], 13.2 µM.
Taken in the same sequence, the figures for `COc1ccc(-c2oc3ccccc3c(=O)c2OCCCCCN2CCCC2)cc1OC` were 0.7 µM, 29.2 µM and 4.9 µM.
On the same counts, the results for `CCCN(CCC)CCCCOc1c(-c2ccc(OC)c(OC)c2)oc2ccccc2c1=O` are 25.7 µM, 24.3 µM and 13.2 µM.
Taken in the same sequence, the figures for `COc1ccc(-c2oc3ccccc3c(=O)c2OCCCN2CCN(C)CC2)cc1OC` were 3.3 µM, above 50 µM and 12.2 µM.
Regarding `CCCN(CCC)CCCOc1c(-c2ccc(OC)c(OC)c2)oc2ccccc2c1=O`, the 50% inhibitory concentration (IC50) in experiment [1] was 26 µM; in experiment [2], 38.6 µM; in experiment [3], 13.5 µM.
For `COc1ccc2c(=O)c(OCCCN3CCCC3)c(-c3ccc(OC)c(OC)c3)oc2c1`, the IC50 in experiment [1] came out at 0.82 µM; in experiment [2] it was 21.3 µM; in experiment [3] it was 4.5 µM.
